These results are taken from ChEMBL document CHEMBL4257510, “Mercaptoacetate thioesters and their hydrolysate mercaptoacetic acids jointly inhibit metallo-β-lactamase L1” (Medchemcomm, 2018).

Active and inactive are the calls of the source. No cut-off for these calls is given here.

Data set [1] concerns Bacteria. Briefly: Inhibition of bacterial metallo-beta-lactamase NDM1 expressed in Escherichia coli BL21 (DE3) at 20 uM using cefazolin as substrate preincubated for 30 mins followed by substrate addition.
The nature of data set [2]: Inhibition of bacterial metallo-beta-lactamase L1 expressed in Escherichia coli BL21 (DE3) using cefazolin as substrate preincubated for 30 mins followed by substrate addition. Set-up: species or system Bacteria. An outline of the steps: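 IC50 measured at 25 °C with 50 µM cefazolin and inhibitor varied over 0.01–2 µM, after 30 min enzyme–inhibitor pre-incubation. Compounds were dissolved in DMSO and diluted in 30 mM Tris pH 7.0, with final DMSO below 0.1%.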

The test system of data set [3] is Bacteria. Nature of the data set: Inhibition of bacterial metallo-beta-lactamase L1 expressed in Escherichia coli BL21 (DE3) assessed as cefazolin MIC at 16 ug/ml after 16 hrs by broth macrodilution method (reference value: 32 ug/ml). In short, it runs like this:
(§1)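 E. coli BL21(DE3) carrying pET26b-L1 was grown overnight in Mueller-Hinton broth at 37 °C, pelleted and resuspended to OD600 0.1. MICs were determined by CLSI broth macrodilution after at least 16 h at 37 °C, taking the lowest concentration with no visible growth. Triplicates in at least two independent experiments; highest MIC reported.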

The test system of data set [4] is Bacteria. Nature of the data set: Inhibition of bacterial metallo-beta-lactamase ImiS expressed in Escherichia coli BL21 (DE3) at 20 uM using imipenem as substrate preincubated for 30 mins followed by substrate addition.
For data set [5], the system named is Bacteria. Briefly: Inhibition of bacterial metallo-beta-lactamase L1 expressed in Escherichia coli BL21 (DE3) assessed as decrease in cefazolin MIC at 16 ug/ml after 16 hrs by broth macrodilution method relative to control. An outline of the steps:
as §1

Data set [6] relates to Bacteria. Briefly: Inhibition of bacterial metallo-beta-lactamase L1 expressed in Escherichia coli BL21 (DE3) at 20 uM using cefazolin as substrate preincubated for 30 mins followed by substrate addition relative to control.
In another data set the test system is Escherichia coli. Nature of the data set: Potentiation of cefazolin-mediated antibacterial activity against Escherichia coli BL21(DE3) assessed as cefazolin MIC at 16 ug/ml after 16 hrs by broth macrodilution method (reference value: 4 ug/ml). Format: functional. In short, it runs like this: as §1
A short description of data set [7]: Stability in Tris buffer at pH 6 to 8.5 measured every 2 hrs for 24 hrs by UV-Vis spectroscopic analysis. The settings on record: pH 6, 24 h. Format: physicochemical. In short, it runs like this: (§2)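 Thioester in Tris buffer at pH 6.0, 7.0 or 8.5, or at pH 7.0 with increasing L1 concentration. Absorbance at 245 nm was recorded every 2 h over 24 h.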
The nature of data set [8]: Drug metabolism assessed as bacterial metallo-beta-lactamase L1-mediated hydrolysis measured every 2 hrs for 24 hrs by UV-Vis spectroscopic analysis. Format: ADME. The settings on record: bacteria. An outline of the steps:
as §2

Data set [9] concerns Bacteria. Briefly: Binding affinity to bacterial metallo-beta-lactamase L1 expressed in Escherichia coli BL21 (DE3) treated with 2-(((4-Chlorobenzoyl)methionyl)thio)acetic acid at 2 to 10 mM after 1 hr by STD NMR method. An outline of the steps:
(§3)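 1H STD-NMR at 300 MHz on-resonance and 2000 MHz off-resonance saturation. Total saturation time 1.5 s, relaxation delay 2.5 s. Samples were run in D2O with 5% DMSO-d6 and 150 mM NaCl at pH 7.5, after 1 h pre-incubation. Compound came from 100 mM stock in DMSO-d6.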

Data set [10] deals with Bacteria. Briefly: Binding affinity to bacterial metallo-beta-lactamase L1 expressed in Escherichia coli BL21 (DE3) assessed as change in gibbs free energy by ITC method. For orientation: Isothermal titration calorimetry measures the heat released or taken up as one component is titrated into another.
Data set [11] relates to Bacteria. Nature of the data set: Binding affinity to bacterial metallo-beta-lactamase L1 expressed in Escherichia coli BL21 (DE3) assessed as change in entropy by ITC method.
Data set [12] is described as follows: Binding affinity to bacterial metallo-beta-lactamase L1 expressed in Escherichia coli BL21 (DE3) by ITC method. Set-up: species or system Bacteria.
The test system of another data set is L929. Nature of the data set: Cytotoxicity against mouse L929 cells up to 200 uM after 48 hrs by CCK8 assay. The data set is classed as cell-based. The settings on record: l929, 48 h. (Tetrazolium dyes change colour on reduction, which living cells bring about.)
Data set [13] concerns Bacteria. Nature of the data set: Binding affinity to bacterial metallo-beta-lactamase L1 expressed in Escherichia coli BL21 (DE3) assessed as change in enthalpy by ITC method.
Data set [14] is described as follows: Drug level assessed as bacterial metallo-beta-lactamase L1-mediated compound formation treated with 2-(((4-Chlorobenzoyl)methionyl)thio)acetic acid by HPLC method. The data set is classed as ADME. The settings on record: bacteria. In short, it runs like this: (§4)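 L1-mediated hydrolysis of thioester followed by HPLC under IC50 assay conditions, on a C18 column (150 × 4.6 mm, 5 µm) at 1.0 mL/min.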

Data set [15] can be described thus: Retention time of compound by HPLC method. The data set is classed as physicochemical. In short, it runs like this: as §4
Data set [16] relates to Bacteria. Briefly: Binding affinity to bacterial metallo-beta-lactamase L1 expressed in Escherichia coli BL21 (DE3) at 2 to 10 mM after 1 hr by STD NMR method. An outline of the steps: as §3

The inhibition is the share of the control response that was lost under treatment. Broadly, the IC50 is the concentration at which inhibition is half-maximal. Read a high IC50 as a need for much substance. Consider `O=C(O)CSC(=O)[C@H](Cc1c[nH]c2ccccc12)NC(=O)c1ccc(Cl)cc1`, for which the inhibition result with Bacteria [1] and in the data set with Bacteria [4] was “inactive” in each case. This compound gave an IC50 in data set [2] of 190 nM. The MIC in the data set on Bacteria [3] came out at 8 µg/mL; in the data set with Escherichia coli, 4 µg/mL. Moreover, the fold change (FC) in the data set on Bacteria [5] lay within 2 to 4. For the same compound, in the data set with Bacteria [6], the inhibition is 90 to 95%.
Regarding `O=C(O)CSC(=O)[C@H](Cc1c[nH]c2ccccc12)NC(=O)c1cccc([N+](=O)[O-])c1`, the inhibition result in the data set with Bacteria [1] and with Bacteria [4] was “inactive” each time. This compound showed an IC50 in data set [2] of 800 nM. Also, the MIC in the data set on Bacteria [3] was 16 µg/mL; with Escherichia coli, 4 µg/mL. For the same compound, the fold change (FC) in the data set on Bacteria [5] was in the range of 2 to 4. Also, the inhibition in the data set on Bacteria [6] fell in the range of 90 to 95%.
In the case of `O=C(O)CSC(=O)[C@H](Cc1c[nH]c2ccccc12)NC(=O)c1cccc(Br)c1`, the inhibition entry in the data set with Bacteria [1] and with Bacteria [4] was “inactive” throughout. Besides, the IC50 in [2] came to 620 nM. In addition, the figures for the MIC with Bacteria [3] and in the data set on Escherichia coli were 16 µg/mL and 4 µg/mL, respectively. The fold change (FC) with Bacteria [5] lay in the range of 2 to 4. The inhibition with Bacteria [6] lay in the range of 90 to 95%.
On to `O=C(O)CSC(=O)[C@H](Cc1c[nH]c2ccccc12)NC(=O)c1ccc([N+](=O)[O-])cc1`, for which the inhibition entry in the data set on Bacteria [1] and with Bacteria [4] was “inactive” throughout. Besides, the Stability result in data set [7] is on record as “Stable”. This compound displayed a half-inhibitory concentration (IC50) in data set [2] of 370 nM. Also, the MIC is 8 µg/mL with Bacteria [3] and 4 µg/mL in the data set with Escherichia coli. Further, the Drug metabolism entry in data set [8] is given as “Metabolite_Detected”. The fold change (FC) in the data set on Bacteria [5] lay within 2 to 4. The compound further showed an inhibition in the data set on Bacteria [6] of 90 to 95%.
On to `O=C(O)CSC(=O)[C@H](Cc1c[nH]c2ccccc12)NC(=O)c1ccc(F)cc1`, for which the inhibition result with Bacteria [1] and with Bacteria [4] was “inactive” throughout. For the same compound, half-maximal inhibition in data set [2] (IC50) was put at 750 nM. In addition, the MIC is 16 µg/mL in the data set on Bacteria [3] and 4 µg/mL in the data set on Escherichia coli. The fold change (FC) in the data set on Bacteria [5] lay within 2 to 4. This compound also displayed an inhibition with Bacteria [6] of 90 to 95%.
`O=C(O)CSC(=O)[C@H](Cc1c[nH]c2ccccc12)NC(=O)c1ccc(Br)cc1`: the inhibition entry in the data set on Bacteria [1] and in the data set on Bacteria [4] was “inactive” each time. The compound also showed a concentration for half-maximal inhibition (IC50) in data set [2] of 880 nM. The MIC with Bacteria [3] came to 16 µg/mL; in the data set with Escherichia coli, 4 µg/mL. Also, the fold change (FC) in the data set on Bacteria [5] lay within 2 to 4. The inhibition with Bacteria [6] is 90 to 95%.
Regarding `CSCC[C@H](NC(=O)c1cccc(Br)c1)C(=O)SCC(=O)O`, the inhibition result with Bacteria [1] and in the data set with Bacteria [4] was “inactive” each time. The same compound had an IC50 in data set [2] of 1200 nM. The figures for the MIC in the data set with Bacteria [3] and with Escherichia coli were 16 µg/mL and 4 µg/mL, respectively. The fold change (FC) with Bacteria [5] lay in the range of 2 to 4. For the same compound, the inhibition in the data set with Bacteria [6] lay within 90 to 95%.
On to `O=C(O)CS`, for which the result in the data set on Bacteria [9] was Active.
A word on the Kd: it is the free concentration of one partner at which half of the binding sites on the other are occupied at equilibrium, for simple one-to-one binding. As for `CSCC[C@H](NC(=O)c1ccc([N+](=O)[O-])cc1)C(=O)SCC(=O)O`, the inhibition result with Bacteria [1] and in the data set on Bacteria [4] was “inactive” in each case. Besides, the Stability result in data set [7] was “Stable”. Besides, the IC50 in [2] was 170 nM. Also, the figures for the MIC in the data set on Bacteria [3] and with Escherichia coli were 8 µg/mL and 4 µg/mL, respectively. For the same compound, the deltaG in the data set with Bacteria [10] was -7.18 kcal/mol. The Drug metabolism result in data set [8] is given as “Metabolite_Detected”. The fold change (FC) in the data set with Bacteria [5] was in the range of 2 to 4. For the same compound, the TdeltaS with Bacteria [11] is -9.6 kcal/mol. In the data set with Bacteria [6], this compound returned an inhibition of 90 to 95%. The same compound came in with a Kd in data set [12] of 5500 nM. Moreover, the Activity entry in the data set on L929 is “Non-Toxic”. Besides, the deltaH in the data set with Bacteria [13] is -16.8 kcal/mol.
Regarding `CSCC[C@H](NC(=O)c1ccc(Cl)cc1)C(=O)O`, the outcome in the data set with Bacteria [9] was Active. For the same compound, the Drug metabolism entry in data set [14] is given as “Metabolite_Detected”. For the same compound, the Retention_time in data set [15] was 4.2 min.
In the case of `O=C(O)CSC(=O)[C@H](Cc1c[nH]c2ccccc12)NC(=O)c1ccc(C(F)(F)F)cc1`, the inhibition result in the data set on Bacteria [1] and in the data set on Bacteria [4] was “inactive” in each case. This compound also showed an IC50 in data set [2] of 1030 nM. Further, the MIC was determined as 16 µg/mL in the data set with Bacteria [3] and 4 µg/mL in the data set on Escherichia coli. Moreover, the fold change (FC) with Bacteria [5] is 2 to 4. The inhibition with Bacteria [6] is 90 to 95%.
As for `CSCC[C@H](NC(=O)c1ccc(Cl)cc1)C(=O)SCC(=O)O`, the inhibition result with Bacteria [1] and with Bacteria [4] was “inactive” throughout. The Stability entry in [7] was “Stable”. In [15], this compound yielded a Retention_time of 4.5 min. Besides, the IC50 in data set [2] was 940 nM. In addition, the MIC in the data set on Bacteria [3] was 16 µg/mL; with Escherichia coli, 4 µg/mL. The outcome in the data set on Bacteria [16] was Active. For the same compound, the deltaG in the data set with Bacteria [10] was -6.43 kcal/mol. For the same compound, the Drug metabolism result in [8] is “Metabolite_Detected”. The fold change (FC) in the data set with Bacteria [5] is 2 to 4. Moreover, the TdeltaS with Bacteria [11] was -21.8 kcal/mol. Besides, in the data set with Bacteria [6], the inhibition fell in the range of 90 to 95%. Further, the Kd in [12] was 19700 nM. For the same compound, the Activity entry with L929 is on record as “Non-Toxic”. In addition, the deltaH in the data set with Bacteria [13] was -28.2 kcal/mol.
